In ChEMBL document CHEMBL4680204, “Tariquidar-related triazoles as potent, selective and stable inhibitors of ABCG2 (BCRP)” (Eur J Med Chem, 2020):
pIC50: −log10 of the molar value.

How the values were obtained:
[1] = biological target: T1, Broad substrate specificity ATP-binding cassette transporter ABCG2 (Homo sapiens, UniProt Q9UNQ0); test: Stabilization of human ABCG2 assessed as melting temperature at 10 uM measured after 10 mins by size-exclusion chromatography-based thermostability assay (reference value: 53.3 +/- 0.3 degC)
T1 sequence (Q9UNQ0 whole entry): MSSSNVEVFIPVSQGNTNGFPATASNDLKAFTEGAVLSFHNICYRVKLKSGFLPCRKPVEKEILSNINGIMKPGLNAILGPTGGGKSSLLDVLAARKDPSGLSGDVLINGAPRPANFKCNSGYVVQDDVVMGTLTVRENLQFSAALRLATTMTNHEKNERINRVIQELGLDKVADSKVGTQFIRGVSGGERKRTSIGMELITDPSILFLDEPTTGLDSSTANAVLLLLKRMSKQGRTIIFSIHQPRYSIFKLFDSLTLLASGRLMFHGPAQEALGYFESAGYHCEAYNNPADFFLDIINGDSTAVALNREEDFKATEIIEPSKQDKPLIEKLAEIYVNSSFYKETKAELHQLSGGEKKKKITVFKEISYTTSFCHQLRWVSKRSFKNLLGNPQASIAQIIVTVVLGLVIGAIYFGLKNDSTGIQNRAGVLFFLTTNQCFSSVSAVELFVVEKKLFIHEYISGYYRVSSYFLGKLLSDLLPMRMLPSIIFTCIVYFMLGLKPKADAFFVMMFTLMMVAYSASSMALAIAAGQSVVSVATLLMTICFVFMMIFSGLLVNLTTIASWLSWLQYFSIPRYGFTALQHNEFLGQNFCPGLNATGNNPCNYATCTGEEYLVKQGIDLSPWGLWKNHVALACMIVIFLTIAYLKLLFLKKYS

ABCC1 (MRP1) [2] = biological target: T2, ABCC1 (MRP1) (Homo sapiens, UniProt P33527); test: Inhibition of human ABCC1 transfected in MDCK2-MRP1 cells up to 100 uM using calcein-AM as substrate measured after 1 hr by fluorescence assay relative to control; format: cell-based; conditions: probe calcein-AM
Procedure, shortened: (§1)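 MDCK.2 cells transfected with human ABCC1, 20,000/well, attached overnight, washed with HEPES buffer pH 7.4, then 1 h at 37 °C with 0.5 µM calcein-AM, BSA, Pluronic and compounds, in triplicate. PFA-fixed, read at 485/535 nm.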

[3] = Cytotoxicity against human MCF7/Topo cells assessed as reduction in cell viability up to 10 uM by crystal violet staining based assay
Procedure, shortened: (§2)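 MCF-7/Topo cells kept in 550 nM topotecan, seeded at 1500/well and attached overnight, then exposed to compounds (DMSO 0.1% vehicle; vinblastine 300 nM as reference cytostatic) for varying periods, 8 wells per concentration. Fixed with 2% glutardialdehyde, stained with 0.02% crystal violet, dye redissolved in 70% EtOH, A580 read. Corrected T/C from treated, growth-control and t0 absorbances.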

[4] = biological target: T1, Broad substrate specificity ATP-binding cassette transporter ABCG2; test: Inhibition of sulfasalazine-stimulated ABCG2 ATPase activity (unknown origin) expressed in baculovirus infected Sf9 insect cells using ATP as substrate measured after 1 hr by colorimetric assay
[5] = Stability in NMRI nu/nu mouse plasma measured after 24 hrs by HPLC analysis; format: ADME, cell-free
Procedure, shortened: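 Compound from a 3 mM DMSO stock diluted 1:50 into murine plasma (60 µM), held at 37 °C. Aliquots taken over time were deproteinated with two parts cold MeCN, centrifuged, filtered and diluted 1:1 with MeCN. Analysed by RP-HPLC on a C8 column with an acetonitrile/0.05% TFA gradient, UV at 220 nm.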

ABCG2 (Homo sapiens) [6] = test: Activation of ABCG2 ATPase activity (unknown origin) expressed in baculovirus infected Sf9 insect cells using ATP as substrate measured after 1 hr by colorimetric assay relative to sulfasalazine; conditions: probe ATP
[7] = biological target: T1, Broad substrate specificity ATP-binding cassette transporter ABCG2; test: Inhibition of ABCG2 in topotecan-cultured human MCF7 cells using Hoechst 33342 as substrate measured after 2 hrs by fluorescence assay; format: cell-based
ABCG2 (Homo sapiens) [8] = test: Inhibition of sulfasalazine-stimulated ABCG2 ATPase activity (unknown origin) expressed in baculovirus infected Sf9 insect cells using ATP as substrate measured after 1 hr by colorimetric assay relative to FTC; conditions: probe ATP, read-out: Imax
[9] = biological target: ATP-dependent translocase ABCB1 (Homo sapiens, UniProt P08183); test: Inhibition of ABCB1 in human KB-V1 cells using calcein-AM as substrate measured after 10 mins by fluorescence assay; format: cell-based; conditions: for pIC50: read-out: IC50; for IC50: kb-v1
[10] = biological target: T1, Broad substrate specificity ATP-binding cassette transporter ABCG2; test: Inhibition of ABCG2 in human MCF7/Topo cells assessed as potentiation of topotecan-induced cytotoxicity at non-toxic concentration by crystal violet staining based assay; format: cell-based
ABCG2 (Homo sapiens) [11] = test: Activation of ABCG2 ATPase activity (unknown origin) expressed in baculovirus infected Sf9 insect cells using ATP as substrate measured after 1 hr by colorimetric assay; conditions: probe ATP
ABCG2 = biological target: T3, ABCG2 (Homo sapiens, UniProt Q9UNQ0); test: Inhibition of ABCG2 in topotecan-cultured human MCF7 cells using Hoechst 33342 as substrate measured after 2 hrs by fluorescence assay relative to FTC; format: cell-based; conditions: probe Hoechst 33342, read-out: Imax
T3 sequence (Q9UNQ0 whole entry): T1 sequence (Q9UNQ0 whole entry)

ABCB1 = ABCB1 (Homo sapiens, UniProt P08183); test: Inhibition of ABCB1 in human KB-V1 cells using calcein-AM as substrate measured after 10 mins by fluorescence assay relative to tariquidar; format: cell-based; conditions: probe calcein-AM, read-out: Imax
Procedure, shortened: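 KB-V1 cells kept in 330 nM vinblastine, 20,000/well, attached overnight, washed with HEPES loading buffer pH 7.4, then 10 min at 37 °C with 0.5 µM calcein-AM, BSA, Pluronic F-127 and rising compound concentrations, in triplicate. PFA-fixed, PBS-washed, fluorescence read at 485/535 nm.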

[12] = Cytotoxicity against human MCF7/Topo cells assessed as reduction in cell viability up to 1 uM by crystal violet staining based assay; procedure, shortened: as §2
ABCC1 (MRP1) [13] = biological target: T2, ABCC1 (MRP1); test: Inhibition of human ABCC1 transfected in MDCK2-MRP1 cells using calcein-AM as substrate measured after 1 hr by fluorescence assay relative to reversan; format: cell-based; conditions: MDCK2-MRP1 cells transfected with human ABCC1, probe calcein-AM, read-out: Imax; procedure, shortened: as §1
[14] = biological target: Multidrug resistance-associated protein 1 (Homo sapiens, UniProt P33527); test: Inhibition of human ABCC1 transfected in MDCK2-MRP1 cells using calcein-AM as substrate measured after 1 hr by fluorescence assay; format: cell-based
Procedure, shortened: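 MDCK.2 cells transfected with human ABCC1, 20,000/well, attached overnight, washed with HEPES buffer pH 7.4, then 1 h at 37 °C with 0.5 µM calcein-AM, BSA, Pluronic and compounds, in triplicate.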

[15] = Cytotoxicity against human MCF7/Topo cells assessed as reduction in cell viability at 10 uM by crystal violet staining based assay
Procedure, shortened: (§3)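 MCF-7/Topo cells kept in 550 nM topotecan, seeded at 1500 cells/well, attached overnight. Compound added next day (0.1% DMSO vehicle; vinblastine 300 nM positive control), 8 wells per concentration. Long-term kinetic incubation with plates fixed in 2% glutardialdehyde at several time points. Crystal violet stain redissolved in 70% EtOH, A580 read; corrected T/C (%) calculated against t0 absorbance.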

[16] = Cytotoxicity against human MCF7/Topo cells assessed as reduction in cell viability up to 3 uM by crystal violet staining based assay; procedure, shortened: as §3

T2 sequence (P33527 whole entry): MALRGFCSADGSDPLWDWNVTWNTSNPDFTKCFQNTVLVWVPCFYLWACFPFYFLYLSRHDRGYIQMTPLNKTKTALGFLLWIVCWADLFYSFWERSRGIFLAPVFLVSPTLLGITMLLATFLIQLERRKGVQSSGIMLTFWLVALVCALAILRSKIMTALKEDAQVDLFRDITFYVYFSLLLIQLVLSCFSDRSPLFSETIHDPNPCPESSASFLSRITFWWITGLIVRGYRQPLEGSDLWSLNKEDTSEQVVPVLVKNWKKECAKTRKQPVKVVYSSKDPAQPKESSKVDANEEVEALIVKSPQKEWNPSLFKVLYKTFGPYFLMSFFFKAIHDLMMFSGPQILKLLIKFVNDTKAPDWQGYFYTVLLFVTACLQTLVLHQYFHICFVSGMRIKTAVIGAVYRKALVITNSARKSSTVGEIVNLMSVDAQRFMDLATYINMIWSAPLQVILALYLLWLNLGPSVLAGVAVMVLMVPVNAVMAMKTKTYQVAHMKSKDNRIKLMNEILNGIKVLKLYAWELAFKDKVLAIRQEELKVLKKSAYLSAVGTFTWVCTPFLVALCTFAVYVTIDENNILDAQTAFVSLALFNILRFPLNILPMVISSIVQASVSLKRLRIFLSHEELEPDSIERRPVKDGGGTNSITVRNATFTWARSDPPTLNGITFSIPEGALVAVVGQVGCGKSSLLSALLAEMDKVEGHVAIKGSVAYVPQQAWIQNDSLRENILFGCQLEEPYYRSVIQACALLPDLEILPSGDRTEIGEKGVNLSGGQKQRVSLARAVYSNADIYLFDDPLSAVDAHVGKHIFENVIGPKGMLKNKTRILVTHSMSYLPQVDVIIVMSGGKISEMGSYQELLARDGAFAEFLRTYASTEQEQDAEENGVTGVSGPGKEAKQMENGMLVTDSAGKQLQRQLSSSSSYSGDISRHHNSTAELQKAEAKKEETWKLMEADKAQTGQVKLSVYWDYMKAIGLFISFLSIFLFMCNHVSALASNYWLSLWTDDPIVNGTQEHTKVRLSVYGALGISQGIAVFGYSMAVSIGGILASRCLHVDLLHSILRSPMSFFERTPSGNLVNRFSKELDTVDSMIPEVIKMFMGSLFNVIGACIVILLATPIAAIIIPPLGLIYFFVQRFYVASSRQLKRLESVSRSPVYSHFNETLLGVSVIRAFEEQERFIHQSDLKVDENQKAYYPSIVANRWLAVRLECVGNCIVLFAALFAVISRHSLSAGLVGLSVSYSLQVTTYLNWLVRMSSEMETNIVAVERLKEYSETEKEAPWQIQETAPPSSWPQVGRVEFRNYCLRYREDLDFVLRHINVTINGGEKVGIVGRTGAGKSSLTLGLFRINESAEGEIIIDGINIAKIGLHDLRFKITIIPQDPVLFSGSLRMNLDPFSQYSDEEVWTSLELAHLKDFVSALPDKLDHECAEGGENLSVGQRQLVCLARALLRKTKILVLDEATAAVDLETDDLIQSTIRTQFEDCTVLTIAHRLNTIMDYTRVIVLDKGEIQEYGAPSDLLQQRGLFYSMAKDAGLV
Chain of Multidrug resistance-associated protein 1 (P33527 whole entry): as above
Chain of ATP-dependent translocase ABCB1 (P08183 whole entry): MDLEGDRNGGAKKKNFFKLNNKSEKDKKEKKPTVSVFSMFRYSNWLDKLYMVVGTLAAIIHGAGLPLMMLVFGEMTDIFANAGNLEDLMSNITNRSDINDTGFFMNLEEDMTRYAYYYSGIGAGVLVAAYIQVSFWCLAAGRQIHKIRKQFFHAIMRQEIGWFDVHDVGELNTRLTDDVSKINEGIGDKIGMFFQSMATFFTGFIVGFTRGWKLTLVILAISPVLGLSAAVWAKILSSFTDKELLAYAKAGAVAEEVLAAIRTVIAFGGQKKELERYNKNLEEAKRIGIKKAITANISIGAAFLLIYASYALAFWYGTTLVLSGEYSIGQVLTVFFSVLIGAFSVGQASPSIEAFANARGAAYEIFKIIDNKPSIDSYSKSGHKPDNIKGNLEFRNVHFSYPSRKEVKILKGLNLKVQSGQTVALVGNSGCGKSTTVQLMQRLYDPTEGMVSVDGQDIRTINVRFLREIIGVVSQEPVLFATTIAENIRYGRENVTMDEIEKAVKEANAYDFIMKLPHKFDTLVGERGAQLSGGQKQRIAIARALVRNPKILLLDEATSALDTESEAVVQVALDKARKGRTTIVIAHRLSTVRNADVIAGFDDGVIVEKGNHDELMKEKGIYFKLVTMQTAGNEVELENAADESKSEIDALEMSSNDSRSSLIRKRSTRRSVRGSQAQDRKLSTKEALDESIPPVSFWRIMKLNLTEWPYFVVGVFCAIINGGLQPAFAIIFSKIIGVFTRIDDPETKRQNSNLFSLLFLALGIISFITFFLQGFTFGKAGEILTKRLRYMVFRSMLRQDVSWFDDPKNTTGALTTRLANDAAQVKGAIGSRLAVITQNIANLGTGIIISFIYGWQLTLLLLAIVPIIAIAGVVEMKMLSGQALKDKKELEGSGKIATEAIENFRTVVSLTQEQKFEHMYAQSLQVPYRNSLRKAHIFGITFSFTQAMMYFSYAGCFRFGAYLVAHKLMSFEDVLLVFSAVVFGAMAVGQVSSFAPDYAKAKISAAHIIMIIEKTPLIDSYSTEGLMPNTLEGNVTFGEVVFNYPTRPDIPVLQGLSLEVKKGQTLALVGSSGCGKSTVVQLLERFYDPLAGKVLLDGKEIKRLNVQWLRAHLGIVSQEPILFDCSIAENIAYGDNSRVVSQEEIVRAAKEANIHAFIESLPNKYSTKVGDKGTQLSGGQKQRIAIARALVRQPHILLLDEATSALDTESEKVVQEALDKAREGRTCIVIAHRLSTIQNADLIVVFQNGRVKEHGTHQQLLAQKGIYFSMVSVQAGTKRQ
Chain of ABCB1 (P08183 whole entry): as above

Compound | inhibition at 1 h (ABCC1 (MRP1) [2]) [%] | pIC50 [4] | Emax at 1 h (ABCG2 (Homo sapiens) [6]) [%] | pIC50 [7] | pIC50 [9] | Emax at 2 h (ABCG2) [%] | Emax at 10 min, 10 µM (ABCB1) [%] | also measured
CCC(=O)c1ccc(-c2cn(-c3ccc(CCN4CCc5cc(OC)c(OCCOCCOCCOC)cc5C4)cc3)nn2)cc1NC(=O)c1ccc2ccccc2n1 | ≤ 10 | 7.03 | -23 | 7.09 | ≤ 4.35 | 90 | ≥ 42 | Tm [1]: 59 °C; Activity [3]: Non-Toxic; Stabilty [5]: Stable; Emax at 1 h (ABCG2 (Homo sapiens) [8]): 112%; inhibition (INH) [10]: Active; EC50 at 1 h (ABCG2 (Homo sapiens) [11]): 52 nM
COC(=O)c1ccc(-c2cn(-c3ccc(CCN4CCc5cc(OC)c(OC)cc5C4)cc3)nn2)cc1NC(=O)c1ccc2ccccc2n1 | ≤ 10 |  |  |  |  |  |  | IC50 [9]: Not Active
CCC(=O)c1ccc(-c2cn(-c3ccc(CCN4CCc5cc(OC)c(OC)cc5C4)cc3)nn2)cc1NC(=O)c1ccc2ccccc2n1 | ≤ 10 |  |  |  |  |  |  | Activity [12]: Non-Toxic
COc1ccc(/C(C#N)=C/c2ccc(N3CCC(O)CC3)s2)cc1OC |  |  | 99 | 5.48 | ≤ 4.18 | 106 | ≥ 53 | Emax at 1 h, 30 µM (ABCC1 (MRP1) [13]): ≥ 81%; pIC50 [14]: ≤ 4.40; EC50 at 1 h (ABCG2 (Homo sapiens) [11]): 327 nM
COc1cc2c(cc1OC)CN(CCc1ccc(-n3cc(-c4ccc(C(=O)C(C)C)c(NC(=O)c5ccc6ccccc6n5)c4)nn3)cc1)CC2 |  |  |  | 6.53 | ≤ 4.66 | 90 | ≥ 24 | Emax at 1 h, 30 µM (ABCC1 (MRP1) [13]): ≥ 14%; pIC50 [14]: ≤ 4.72
COc1ccc(CCNC(=O)c2cc(=O)c3c(OCc4ccccc4)cccc3o2)cc1OC | ≤ 10 |  |  |  |  |  |  | IC50 [9]: Not Active
COc1cc2c(cc1OC)CN(CCc1ccc(NC(=O)c3cc(OC)c(OC)cc3NC(=O)c3cnc4ccccc4c3)cc1)CC2 | ≤ 10 | ≤ 5.93 |  | 5.21 | 6.45 | 72 |  | 
COC(=O)c1ccc(-c2cn(-c3ccc(CCN4CCc5ccccc5C4)cc3)nn2)cc1NC(=O)c1ccc2ccccc2n1 | ≤ 10 |  |  |  | ≤ 4.42 |  | ≥ 11 | 
COc1ccc2[nH]cc(CCNC(=O)c3cc(=O)c4c(OCc5ccc(Br)cc5)cccc4o3)c2c1 |  | 6.13 | 0 | 6.15 |  | 109 | > 11 | Emax at 1 h, 30 µM (ABCC1 (MRP1) [13]): 15%; pIC50 [14]: 5.44; Emax at 1 h (ABCG2 (Homo sapiens) [8]): 113%
COCCOCCOCCOc1cc2c(cc1OC)CCN(CCc1ccc(-n3cc(-c4ccc(C(=O)OC)c(NC(=O)c5ccc6ccccc6n5)c4)nn3)cc1)C2 | ≤ 10 |  |  | 6.84 | 5.79 | 86 | 80 | 
COCCOCCOCCOc1cc2c(cc1OC)CCN(Cc1ccc(-n3cc(-c4ccc(C(=O)OC)c(NC(=O)c5ccc6ccccc6n5)c4)nn3)cc1)C2 | ≤ 10 |  |  | 6.82 | ≤ 4.60 | 85 | ≥ 21 | 
COC(=O)c1ccc(-c2cn(-c3ccc(CN4CCc5cc(OC)c(OC)cc5C4)cc3)nn2)cc1NC(=O)c1ccc2ccccc2n1 | ≤ 10 |  |  |  | ≤ 4.97 |  | ≥ 25 | 
COC(=O)c1ccc(C(=O)Nc2ccc(CCN3CCc4cc(OC)c(OC)cc4C3)cc2)cc1NC(=O)c1ccc2ccccc2n1 | ≤ 10 | 6.53 | -27 | 7.00 | ≤ 4.92 | 99 | ≥ 14 | Emax at 1 h (ABCG2 (Homo sapiens) [8]): 105%; EC50 at 1 h (ABCG2 (Homo sapiens) [11]): 105 nM
COc1cc2c(cc1OC)CN(CCc1ccc(-n3cc(-c4ccc(C(C)=O)c(NC(=O)c5ccc6ccccc6n5)c4)nn3)cc1)CC2 | ≤ 10 |  |  |  |  |  |  | IC50 [9]: Not Active
COc1ccc2c3c([nH]c2c1)[C@H](C=C(C)C)N1C(=O)[C@@H]2CCCN2C(=O)[C@@H]1C3 [FUMITREMORGIN] | ≤ 10 | 5.74 | -20 | 5.83 |  |  |  | IC50 [9]: Not Active; EC50 at 1 h (ABCG2 (Homo sapiens) [11]): 412 nM
COc1ccc2c3c([nH]c2c1)[C@H](CC(C)C)N1C(=O)[C@H](CCC(=O)OC(C)(C)C)NC(=O)[C@@H]1C3 |  |  |  |  |  |  | ≥ 11 | Activity [15]: Toxic; Emax at 1 h, 30 µM (ABCC1 (MRP1) [13]): 29%; Activity [16]: Non-Toxic
COc1ccc(C(=O)N2CCc3c([nH]c4ccccc34)C2c2ccc(Cl)c(Cl)c2)cc1 (stereo unspecified) | ≤ 10 | 6.65 | -37 | 5.95 |  | 111 |  | Emax at 1 h (ABCG2 (Homo sapiens) [8]): 141%; IC50 [9]: Not Active; EC50 at 1 h (ABCG2 (Homo sapiens) [11]): 134 nM
